Reference: ChEMBL document CHEMBL3392986, “Hydroxamic acids block replication of hepatitis C virus” (J Med Chem, 2015)

Tests used:
[1] = Cytotoxicity against human HuH7 cells assessed as inhibition of cell viability after 3 days by CellTiter 96 assay
Hepatitis C virus [2] = test: Antiviral activity against HCV genotype 1b infected in human Huh7 cells after 3 days by luciferase reporter gene assay; assay type: functional, cell-based, Hepacivirus hominis; conditions: Huh-7, 72 h
[3] = Therapeutic index, ratio of CC50 for human HuH7 cells to EC50 for HCV genotype 1b infected in human Huh7 cells
Hepatitis C virus [4] = test: Antiviral activity against HCV genotype 1b infected in human Huh7 cells at 1 uM after 3 days by luciferase reporter gene assay; assay type: functional, Hepacivirus hominis; conditions: Huh-7, 72 h
How it was run: (§1)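 Subgenomic luciferase replicon cells seeded at 6 X 10^3 per well. Next day, medium containing compound in DMSO, or DMSO alone, was added. After three days, luciferase read with ViViRen live-cell substrate. Percent inhibition is the triplicate average; 2mA served as control in single-dose runs.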

Hepatitis C virus [5] = test: Antiviral activity against HCV genotype 1b infected in human Huh7 cells at 10 uM after 3 days by luciferase reporter gene assay; assay type: functional, Hepacivirus hominis; conditions: Huh-7, 72 h; how it was run: as §1
[6] = Cytotoxicity against human HuH7 cells assessed as inhibition of cell viability at 10 uM after 3 days by CellTiter 96 assay; assay type: cell-based, Huh-7; conditions: read-out: INH
How it was run: (§2)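 Replicon cells plated at 6 X 10^3 per well and treated the next day with compound in DMSO, DMSO alone or nothing for three days at 37 °C/5% CO2. Viability measured by CellTiter 96 AQueous One, absorbance 450 nm. Percent inhibition is the average of triplicate wells.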

[7] = Cytotoxicity against human HuH7 cells assessed as inhibition of cell viability at 1 uM after 3 days by CellTiter 96 assay; assay type: cell-based, Huh-7; conditions: read-out: INH; how it was run: as §2
Hepatitis C virus [8] = test: Antiviral activity against HCV genotype 1b infected in human Huh7 cells assessed as reduction in viral RNA level at 2 uM after 3 days by RT-qPCR; assay type: functional, Hepacivirus hominis, Huh-7; design: scale not given: the % may be the effect or the level left
How it was run: (§3)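 Replicon-bearing Huh7 cells, 6 X 10^3 per well, exposed to compound in DMSO or DMSO alone for three days at 37 °C/5% CO2. Replicon RNA quantified by TaqMan Cells-to-CT RT-qPCR with NS5B primers/probe, using GAPDH in parallel wells as reference. Level relative to DMSO-treated cells calculated as 2-∆∆CT. Triplicate wells.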

Hepatitis C virus [9] = test: Antiviral activity against HCV genotype 1b infected in human Huh7 cells assessed as reduction in viral RNA level at 0.5 uM after 3 days by RT-qPCR; assay type: functional, Hepacivirus hominis, Huh-7; design: scale not given: the % may be the effect or the level left; conditions: in the assay text read “2 uM” for “0.5 uM”; how it was run: as §3

Row | EC50 (Hepatitis C virus [2]) [µM] | Compound | CC50 at 72 h [1] [µM] | selectivity ratio ([3]; HuH7 cells) | inhibition at 10 µM (Hepatitis C virus [5]) [%] | cytotoxicity at 72 h, 10 µM [6] [%] | further results
1 | 1.8 | O=C(NO)c1cc2ccccc2o1 | 54 | 30 | – | – | –
2 | 0.21 | COc1cc(NC(=O)CCCCCCC(=O)NO)ccc1-c1cnco1 | 2.6 | 12 | – | – | –
3 | – | CS(=O)(=O)c1ccc(/C=C/C(=O)NO)cc1 | – | – | 93 | 0 | inhibition at 1 µM (Hepatitis C virus [4]): 30%; cytotoxicity at 72 h, 1 µM [7]: 0%
4 | – | O=C(/C=C/c1ccccc1C(F)(F)F)NO | – | – | 40 | 5 | –
5 | 1.4 | O=C(NO)c1sc2ccccc2c1[S+]([O-])c1ccccc1 (stereo unspecified) | > 50 | > 36 | – | – | –
6 | – | O=C(O)c1sc2ccccc2c1S(=O)(=O)c1ccccc1 | – | – | 19 | 2 | –
7 | – | O=C(NO)c1c[nH]c2ccccc12 | – | – | 0 | – | –
8 | 0.86 | O=C(/C=C/c1ccccc1)NO | 39 | – | – | – | selectivity ratio ([3]; huh-7): 45
9 | – | O=C(NO)c1cc2ccccc2[nH]1 | – | – | 45 | 7 | –
10 | – | O=C(NCC1(c2nc(-c3ccccc3)cs2)CCOCC1)c1cccc(-c2noc(C(F)(F)F)n2)c1 | – | – | 22 | 21 | –
11 | – | O=C(NO)c1cn(Cc2ccccc2)c2ccccc12 | – | – | 99 | 92 | –
12 | – | O=C(NO)c1cc2ccc(C(F)(F)F)cc2s1 | – | – | 83 | 13 | inhibition at 1 µM (Hepatitis C virus [4]): 0%; cytotoxicity at 72 h, 1 µM [7]: 4%
13 | – | COC(=O)/C=C/c1ccc(C(F)(F)F)cc1 | – | – | 0 | 1 | –
14 | – | Nc1ccccc1NC(=O)/C=C/c1ccc(C(F)(F)F)cc1 | – | – | 94 | 82 | –
15 | – | O=C(CCc1ccc(C(F)(F)F)cc1)NO | – | – | 35 | 0 | –
16 | 1.8 | COc1ccc(Cn2ccc3ccc(C(=O)NO)cc32)cc1 | 11 | 6 | – | – | –
17 | – | O=C(C=C(c1ccccc1)c1ccccc1)NO | – | – | 64 | 4 | –
18 | – | O=C(O)/C=C/c1ccc(C(F)(F)F)cc1 | – | – | 19 | 0 | –
19 | 0.14 | O=C(/C=C/c1ccc(C(F)(F)F)cc1)NO | 25 | 178 | – | – | –
20 | 0.54 | O=C(/C=C/c1c(F)cc(C(F)(F)F)cc1F)NO | 12 | 22 | – | – | –
21 | – | O=C(/C=C/c1ccncc1)NO | – | – | 20 | 0 | –
22 | – | O=C(NO)c1cc2cc(C(F)(F)F)ccc2s1 | – | – | 94 | 0 | inhibition at 1 µM (Hepatitis C virus [4]): 16%; cytotoxicity at 72 h, 1 µM [7]: 10%
23 | – | O=C(NO)c1sc2ccccc2c1Sc1ccccc1 | – | – | 8 | 4 | –
24 | – | O=C(NO)c1cc2ccccc2n1Cc1ccccc1 | – | – | 82 | 28 | –
25 | 0.12 | O=C(/C=C/c1ccc(C(F)(F)F)cc1F)NO | 14 | 117 | – | – | –
26 | 3.2 | C/C(=C\C(=O)NO)c1ccccc1 | 59 | 18 | – | – | –

Row | EC50 (Hepatitis C virus [2]) [µM] | Compound | CC50 at 72 h [1] [µM] | selectivity ratio ([3]; HuH7 cells) | inhibition at 10 µM (Hepatitis C virus [5]) [%] | cytotoxicity at 72 h, 10 µM [6] [%] | further results
27 | – | CN1CCc2c(c3ccccc3n2Cc2ccc(C(=O)NO)cc2)C1 [TUBASTATIN A] | – | – | 97 | 70 | –
28 | – | O=C(/C=C/c1ccccn1)NO | – | – | 58 | 1 | –
29 | 1.1 | O=C(/C=C/c1ccc(C(F)(F)F)cc1Cl)NO | 15 | 14 | – | – | –
30 | 1.4 | Nc1ccccc1NC(=O)c1ccc(CNC(=O)OCc2cccnc2)cc1 [ENTINOSTAT] | 5.1 | – | – | – | selectivity ratio ([3]; huh-7): 4
31 | 3.7 | O=C(NO)c1cc2ccc([N+](=O)[O-])cc2s1 | 54 | 15 | – | – | –
32 | – | O=C(NO)c1cc2ccccc2n1-c1ccccc1 | – | – | 41 | 15 | –
33 | 0.12 | O=C(/C=C/c1cccc(S(=O)(=O)Nc2ccccc2)c1)NO [BELINOSTAT] | 0.68 | – | – | – | selectivity ratio ([3]; huh-7): 6
34 | 2.4 | O=C(NO)c1cc2cc([N+](=O)[O-])ccc2s1 | 34 | 14 | – | – | –
35 | – | O=C(/C=C/c1cccc(C(F)(F)F)c1)NO | – | – | 43 | 6 | –
36 | – | N#Cc1ccc(/C=C/C(=O)NO)cc1 | – | – | 99 | 18 | inhibition at 1 µM (Hepatitis C virus [4]): 45%; cytotoxicity at 72 h, 1 µM [7]: 16%
37 | – | COc1ccc(/C=C/C(=O)NO)cc1 | – | – | 15 | 0 | –
38 | 1 | O=C(NO)c1cc2ccccc2s1 | 28 | 28 | – | – | –
39 | 0.078 | O=C(/C=C/c1ccc(Cl)cc1Cl)NO [CINNAMIC ACID HYDROXAMATE] | 8.1 | 104 | – | – | –
40 | – | O=C(/C=C/c1cccnc1)NO | – | – | 40 | 2 | –
41 | – | Cc1ccc(/C=C/C(=O)NO)cc1 | – | – | 15 | 0 | –
42 | 0.38 | O=C(/C=C/c1ccc(C(F)(F)F)cn1)NO | 13 | 34 | – | – | –
43 | 6 | O=C(/C=C/c1ccc(Cl)cc1)NO | > 50 | > 8 | – | – | –
44 | 0.69 | O=C(NO)c1cc2cc(Cl)ccc2s1 | 27 | 39 | – | – | Activity (Hepatitis C virus [8]): 75%; Activity (Hepatitis C virus [9]): 75%
45 | – | NC(=O)/C=C/c1ccc(C(F)(F)F)cc1 | – | – | 6 | 1 | –
46 | – | COC(=O)c1sc2ccccc2c1S(=O)(=O)c1ccccc1 | – | – | 5 | 0 | –
47 | – | Cc1[nH]c2ccccc2c1CCNCc1ccc(/C=C/C(=O)NO)cc1 [PANOBINOSTAT] | 0.0035 | – | – | – | –
48 | 5.4 | O=C(NO)c1ccc(C(F)(F)F)cc1 | > 100 | > 18 | – | – | –
49 | – | O=C(NO)c1cn(-c2ccccc2)c2ccccc12 | – | – | 11 | – | –
50 | 0.45 | O=C(/C=C/c1ccc([N+](=O)[O-])cc1)NO | 29 | 64 | – | – | –
51 | 0.4 | O=C(/C=C/c1ccc(C(F)(F)F)nc1)NO | 19 | 48 | – | – | –
